Test results: publication PMC4076841 (Biomaterials, 2014)

What was measured:
[1] = Toxicity and pathology studies; type: in vivo, mice
Outline: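 Female athymic nude mice (5–6 wk, 18–22 g) were dosed IV weekly during therapeutic treatment. Mice for histology received four doses of 1 mg/kg each. Serum AST, ALT and BUN were measured, with BUN taken 7 days after the last dose. Heart, liver, spleen, lung and kidney were formalin-fixed, H&E-stained and imaged by light microscopy. Data are mean ± SEM, compared by one-way ANOVA.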

[2] = Biodistribution of Pt in A375M tumor-bearing mice; type: in vivo; conditions: 1 mg/kg Pt IV, 24 h post injection
[3] = cited from earlier work
[4] = cited from earlier work; remark: listed apart in the source

With `[NH2][Pt]([NH2])([Cl])[Cl]` [CDDP, cisplatin] the “nephrotoxicity (kidney H&E histology)” value ([1]; four doses, 1 mg/kg each) was “glomeruloscelorsis, tubular cell atrophy, and cystic dilatation of renal tubes”, the “BUN versus control group” value ([1]; measured 7 days after the last treatment) was “no significant difference” and the ALT ([1]; serum, after treatment) was “fell within the normal range”. The AST ([1]; serum, after treatment) was “fell within the normal range” and the “accumulation in tumors, injected dose (ID) per gram” value [2] was 1.2 % ID/g.
For `[NH2][Pt]([NH2])([I])[I]` [CDDP-I, iodinated cisplatin], the “solubility in water and organic solvents” value [3] is listed as “insolubility” and the anti-tumor efficacy [4] is listed as “ineffective”.
